# Reference: ChEMBL document CHEMBL4354869, “pH-Dependent Grafting of Cancer Cells with Antigenic Epitopes Promotes Selective Antibody-Mediated Cytotoxicity” (J Med Chem, 2020)
# Activity calls are given as the source filed them. The calls are words filed in the database; no cut-off is given here. Square brackets hold non-standard residues; d marks the D form. Peptide text beside a SMILES is read from it. * marks the point of attachment. Dnp = O=[N+]([O-])c1ccc(*)c([N+](=O)[O-])c1; Gla = N[C@@H](CC(C(=O)O)C(=O)O)C(=O)O; Aad = N[C@@H](CCCC(=O)O)C(=O)O
# Tests used:
# Lipid bilayer [1] = experiment: Binding affinity to POPC large unilamellar vesicle at 1:300 ratio measured after 30 mins at pH 5 to 7.4 by tryptophan fluorescence spectroscopic analysis
# Summary of the method: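 Peptide (7 μM final, from 20 μM stock in 5 mM sodium phosphate pH 8.0) with extruded 100 nm POPC LUVs at 1:300; pH set with HCl, 30 min RT before tryptophan emission spectra were recorded.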
# MDA-MB-231 [2] = experiment: Induction of opsonization in human MDA-MB-231 cells assessed as increase in recruitment of anti-FITC antibody to cell surface at 1 uM measured after 5 to 10 mins at pH 6 to 7.4 by Alexa Fluor 647 conjugated anti-FITC antibody based flow cytometry; format: functional
# Summary of the method: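 Cells in suspension (350000 MDA-MB-231) given 1 μM pH-adjusted conjugate for 5 or 10 min at 37 °C, pH 7.4 or 6.0, washed, then Alexa Fluor 647 anti-FITC mouse mAb in PBS/10% FBS 30 min at 4 °C, PFA-fixed. Flow cytometry, ≥3000 events; fold over pH 7.4 antibody-only cells; mean ± SEM, n = 3.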
# Lipid bilayer [3] = experiment: Binding affinity to POPC large unilamellar vesicle at 1:300 ratio measured after 30 mins at pH 5 to 7.4 by circular dichroism spectroscopic analysis
# Summary of the method: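 Peptide (20 μM stock in 5 mM sodium phosphate pH 8.0; 7 μM final) mixed with POPC LUVs (extruded, 100 nm pores) at 1:300, pH lowered with HCl, 30 min RT. Far-UV CD 260–200 nm in 0.1 cm cuvette, ≥5 scans averaged, liposome spectrum subtracted; expressed as mean residue molar ellipticity.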
# [4] = Drug internalization in human MDA-MB-231 cells assessed as increase in fluorescence at 1 uM measured after 30 mins at pH 6 to 7.4 in presence of FITC-labeled anti-human IgG by flow cytometric method; format: ADME, cell-based; settings: mda-mb-231, pH 6, 0.5 h
# Summary of the method: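 Control for specificity: MDA-MB-231 treated with 1 μM conjugate at pH 7.4 or 6.0 (5–10 min, 37 °C), washed, then incubated ± 25 μg/mL FITC anti-human IgG in PBS/10% FBS, 30 min at 4 °C, fixed, read by flow cytometry.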
# MDA-MB-231 [5] = experiment: Induction of opsonization in human MDA-MB-231 cells assessed as increase in recruitment of anti-DNP antibody to cell surface at 1 uM measured after 5 to 10 mins at pH 6 to 7.4 by AlexaFluor-488-conjugated anti-DNP antibody based flow cytometry; format: functional
# Summary of the method: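 Conjugate pre-incubated 1 h RT at 20 μM in 5 mM sodium phosphate pH 9.0, diluted, then pH adjusted with citrate buffer. MDA-MB-231 (350000 cells, suspension) exposed to 1 μM for 5 or 10 min, 37 °C, pH 7.4 or 6.0, washed, stained with 25 μg/mL anti-DNP-A488 30 min at 4 °C, PFA-fixed. Flow cytometry, ≥3000 events; fold over pH 7.4 antibody-only cells.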
Activity (Lipid bilayer [1]),Activity (Lipid bilayer [3]),Drug uptake [4],SMILES,Activity (MDA-MB-231 [2]),Activity (MDA-MB-231 [5])
Active,–,–,CC[C@H](C)[C@H](NC(=O)[C@@H]1CCCN1C(=O)[C@H](CC(N)=O)NC(=O)[C@H](CCC(N)=O)NC(=O)[C@H](CCC(=O)O)NC(=O)[C@H](CSC1CC(=O)N(CCC(=O)NOCCOCCOCCOCCOCCOCCC(=O)NCCCNC(=O)c2ccc(-c3c4ccc(=O)cc-4oc4cc(O)ccc34)c(C(=O)O)c2)C1=O)NCC(N)=O)C(=O)N[C@@H](Cc1ccc(O)cc1)C(=O)N[C@@H](Cc1c[nH]c2ccccc12)C(=O)N[C@@H](C)C(=O)N[C@@H](CCCNC(=N)N)C(=O)N[C@@H](Cc1ccc(O)cc1)C(=O)N[C@@H](C)C(=O)N[C@@H](CC(=O)O)C(=O)N[C@@H](Cc1c[nH]c2ccccc12)C(=O)N[C@@H](CC(C)C)C(=O)N[C@@H](Cc1ccccc1)C(=O)N[C@H](C(=O)N[C@H](C(=O)N1CCC[C@H]1C(=O)N[C@@H](CC(C)C)C(=O)N[C@@H](CC(C)C)C(=O)N[C@@H](CC(C)C)C(=O)N[C@@H](CC(C)C)C(=O)N[C@@H](CC(=O)O)C(=O)N[C@@H](CC(C)C)C(=O)N[C@@H](C)C(=O)N[C@@H](CC(C)C)C(=O)N[C@@H](CC(C)C)C(=O)N[C@H](C(=O)N[C@@H](CC(=O)O)C(=O)N[C@@H](C)C(=O)N[C@@H](CC(=O)O)C(=O)N[C@@H](CCC(=O)O)C(=O)NCC(=O)N[C@H](C(=O)NCC(N)=O)[C@@H](C)O)C(C)C)[C@@H](C)O)[C@@H](C)O (stereo partly drawn),Active,–
–,Active,Not Active,CC[C@H](C)[C@H](NC(=O)[C@@H]1CCCN1C(=O)[C@H](CC(N)=O)NC(=O)[C@H](CCC(N)=O)NC(=O)[C@H](CCC(=O)O)NC(=O)[C@@H](N)CCCCNc1ccc([N+](=O)[O-])cc1[N+](=O)[O-])C(=O)N[C@@H](Cc1ccc(O)cc1)C(=O)N[C@@H](Cc1c[nH]c2ccccc12)C(=O)N[C@@H](C)C(=O)N[C@@H](CCCNC(=N)N)C(=O)N[C@@H](Cc1ccc(O)cc1)C(=O)N[C@@H](C)C(=O)N[C@@H](CC(=O)O)C(=O)N[C@@H](Cc1c[nH]c2ccccc12)C(=O)N[C@@H](CC(C)C)C(=O)N[C@@H](Cc1ccccc1)C(=O)N[C@H](C(=O)N[C@H](C(=O)N1CCC[C@H]1C(=O)N[C@@H](CC(C)C)C(=O)N[C@@H](CC(C)C)C(=O)N[C@@H](CC(C)C)C(=O)N[C@@H](CC(C)C)C(=O)N[C@@H](CC(=O)O)C(=O)N[C@@H](CC(C)C)C(=O)N[C@@H](C)C(=O)N[C@@H](CC(C)C)C(=O)N[C@@H](CC(C)C)C(=O)N[C@H](C(=O)N[C@@H](CC(=O)O)C(=O)N[C@@H](C)C(=O)N[C@@H](CC(=O)O)C(=O)N[C@@H](CCC(=O)O)C(=O)NCC(=O)N[C@H](C(=O)NCC(N)=O)[C@@H](C)O)C(C)C)[C@@H](C)O)[C@@H](C)O (H-K(Dnp)EQNPIYWARYADWLFTTPLLLLDLALLVDADEGTG-NH2),–,Active
–,Active,Not Active,CC[C@H](C)[C@H](NC(=O)[C@@H]1CCCN1C(=O)[C@H](CC(N)=O)NC(=O)[C@H](CCC(N)=O)NC(=O)[C@H](CCC(=O)O)NC(=O)[C@@H](N)CCCCNc1ccc([N+](=O)[O-])cc1[N+](=O)[O-])C(=O)N[C@@H](Cc1ccc(O)cc1)C(=O)N[C@@H](Cc1c[nH]c2ccccc12)C(=O)N[C@@H](C)C(=O)N[C@@H](CCCNC(=N)N)C(=O)N[C@@H](Cc1ccc(O)cc1)C(=O)N[C@@H](C)C(=O)N[C@@H](CC(C(=O)O)C(=O)O)C(=O)N[C@@H](Cc1c[nH]c2ccccc12)C(=O)N[C@@H](CC(C)C)C(=O)N[C@@H](Cc1ccccc1)C(=O)N[C@H](C(=O)N[C@H](C(=O)N1CCC[C@H]1C(=O)N[C@@H](CC(C)C)C(=O)N[C@@H](CC(C)C)C(=O)N[C@@H](CC(C)C)C(=O)N[C@@H](CC(C)C)C(=O)N[C@@H](CCCC(=O)O)C(=O)N[C@@H](CC(C)C)C(=O)N[C@@H](C)C(=O)N[C@@H](CC(C)C)C(=O)N[C@@H](CC(C)C)C(=O)N[C@H](C(=O)N[C@@H](CC(=O)O)C(=O)N[C@@H](C)C(=O)N[C@@H](CC(=O)O)C(=O)N[C@@H](CCC(=O)O)C(=O)NCC(=O)N[C@H](C(=O)NCC(N)=O)[C@@H](C)O)C(C)C)[C@@H](C)O)[C@@H](C)O (H-K(Dnp)EQNPIYWARYA[Gla]WLFTTPLLLL[Aad]LALLVDADEGTG-NH2),–,Active
